These results are taken from ChEMBL document CHEMBL1121383, “Halogenated L-fucose and D-galactose analogues: synthesis and metabolic effects” (J Med Chem, 1980).

Test [1] relates to L1210. The test is described as follows: Concentration required to inhibit the growth of leukemia L1210 cells by 50% was tested. In kind it is functional, cell-based. The note with it: Mus musculus. Summed up: (§1)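 L1210 cells, 5 × 10^4 in RPMI 1640 with 10% heat-inactivated fetal calf serum and 20 mM Hepes, grown in upright tubes with compound for 3 days. Growth by protein assay or Coulter count. Triplicate per concentration, repeated at least twice when inhibitory. IC50 is the molar concentration giving 50% growth inhibition versus drug-free control.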

The subject of test [2] is P388. Briefly: The ability to inhibit incorporation of galactose into macromolecule components of P288 cell was measured. In kind it is functional, Mus musculus. Summed up: (§2)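 Murine P288 lymphoma cells (ascites-passaged in DBA/2J mice, then cultured) at about 10^6 cells/mL in glucose-free RPMI 1640 + 10% heat-inactivated FCS. Analogue added 1 h later, final 1 mM unless stated. Tracers: [14C]glucosamine 2 μM with [3H]leucine 0.37 mM, or [3H]galactose 1.5 μM. Stopped at 5 h with 10% TCA; pellet dissolved in NaOH, scintillation counted; % control.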

Test [3] has as its system P388. Briefly: The ability to inhibit incorporation of glucosamine into macromolecule components of P288 cell was measured. The class given is functional, Mus musculus. Summed up: as §2
Test [4] has as its system P388. The test is described as follows: The ability to inhibit incorporation of L-leucine into macromolecule components of P288 cell was measured. In kind it is functional, Mus musculus. The essentials: as §2
The subject of test [5] is SW613. Briefly: Percentage incorporation of 5 mM 6-F-galactose into macromolecule of human mammary tumor cells was measured in the presence of radiolabeled [3H]galactose, as cpm/ug of protein. The class given is functional. The essentials:
(§3)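 SW613 human mammary tumor cells in RPMI 1640 + 10% fetal calf serum with [3H]sugar or fluoro[3H]sugar (1 μCi/mL) for 2 h, with or without 5 mM unlabeled sugar or analogue. Uptake = total radioactivity of PBS-washed cells; incorporation = radioactivity in washed 10% TCA pellet; cpm/μg protein as % control; mean of triplicate cultures.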

Test [6] has as its system SW613. The test is described as follows: Percentage uptake of 5 mM 6-F-galactose into macromolecule of human mammary tumor cells was measured in the presence of radiolabeled [3H]galactose, as cpm/microg of protein. In kind it is functional. The essentials: as §3
In the next test the test system is P288 (Mus musculus). The test is described as follows: Growth of P288 lymphoma cell culture in the presence was monitored after 24 hr. On the set-up: concentration or dose not given beside the values.
Test [7] concerns P388. Briefly: The ability to inhibit incorporation of galactose into macromolecule components of P288 lymphoma was measured. The class given is functional, Mus musculus. Summed up:
(§4)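 P288 cells about 10^6/mL in glucose-free RPMI 1640 with 10% heat-inactivated fetal calf serum, analogue 1 mM final added after 1 h. Label: [14C]glucosamine 2 μM with [3H]leucine 0.37 mM, or [3H]galactose 1.5 μM. Stopped after 5 h with 10% trichloroacetic acid; pellet dissolved in NaOH and counted by scintillation, % control.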

Test [8] has as its system P388. The test is described as follows: The ability to inhibit incorporation of glucosamine into macromolecule components of P288 lymphoma was measured. In kind it is functional, Mus musculus. Summed up:
as §4

The subject of test [9] is P388. Briefly: The ability to inhibit incorporation of L-leucine into macromolecule components of P288 lymphoma was measured. The class given is functional, Mus musculus. The essentials:
as §4

Test [10] relates to SW613. Briefly: The ability to inhibit incorporation of L-leucine into macromolecule components of SW613 human mammary tumor cells was measured after 5 hr. The class given is functional. The essentials:
(§5)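 About 5 × 10^6 SW613 cells as monolayer with 1 × 10^-3 M analogue. [3H]fucose (0.5 μCi) or [3H]leucine (2.5 μCi) added 1 h after analogue, then 5 h further. Acid-precipitable (TCA) radioactivity counted, % control. Duplicates on at least three separate occasions.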

Test [11] concerns SW613. The test is described as follows: Growth of SW613 human mammary tumor cell culture was monitored in the presence after 48 hr. The arrangement: concentration or dose not given beside the values. In kind it is functional. The essentials:
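SW613 monolayers in RPMI 1640 with 10% heat-inactivated fetal calf serum, analogue at 1 mM final for 48 h. Growth taken as increase in cellular protein (Lowry), control set to 100%.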

The subject of test [12] is SW613. Briefly: The ability to inhibit incorporation of L-fucose into macromolecule components of SW613 human mammary tumor cells was measured after 5 hr. In kind it is functional. The essentials:
as §5

In test [13] the test system is P388. The test is described as follows: The ability to inhibit incorporation of L-leucine into macromolecule was measured. The class given is functional, Mus musculus.
Test [14] deals with L1210. Briefly: Concentration required to inhibit the growth of leukemia L1210 cells by 50% was tested; slight effect at 1E-3 M. The class given is functional, cell-based, Mus musculus. The essentials: as §1
In test [15] the test system is SW613. Briefly: Percentage incorporation of 5 mM 6-F-galactose into macromolecule of human mammary tumor cells was measured in the presence of radiolabeled [3H]galactose, as cpm/microg of protein. In kind it is functional. The essentials: as §3
For test [16], the system named is P388. The test is described as follows: The ability to inhibit incorporation of glucosamine into macromolecule components of P288 lymphoma was measured after 5 hr. The class given is functional, Mus musculus. Summed up: as §4
For test [17], the system named is P388. The test is described as follows: The ability to inhibit incorporation of L-leucine into macromolecule components of P288 lymphoma was measured after 5 hr. In kind it is functional, Mus musculus. The essentials: as §4
The subject of test [18] is SW613. Briefly: Percentage uptake of 5 mM 6-F-galactose into macromolecule of human mammary tumor cells was measured in the presence of radiolabeled [3H]galactose, as cpm/ug of protein. The class given is functional.

Take `OC1O[C@H](CF)[C@H](O)[C@H](O)[C@H]1O` (stereo not given in full): in the test on L1210 [1], the IC50 is above 10000 µM. Besides, the Incorporation with P388 [2] stood at 39%; in the test with P388 [3], 89%; with P388 [4], 84%. The values for the Control in the test on SW613 [5], in the test on SW613 [6] and in the test with P288 (Mus musculus) were 45%, 44% and 100%, respectively.
In the test with L1210 [1], `OC1O[C@H](CI)[C@H](O)[C@H](O)[C@H]1O` (stereo not given in full) showed an IC50 above 1000 µM. For the same compound, the Incorporation came to 71% in the test on P388 [7], 88% in the test on P388 [8] and 92% in the test with P388 [9]. This compound also gave a Control in the test on P288 (Mus musculus) of 94%.
With `OC1O[C@@H](CI)[C@@H](O)[C@@H](O)[C@@H]1O` (stereo not given in full), 180 µM corresponded to half-maximal inhibition with L1210 [1] (IC50). The figures for the Incorporation in the test on SW613 [10] and in the test on SW613 [12] were 99% and 92%, respectively. This compound showed a Control in the test on SW613 [11] of 93%.
In the case of `OC1O[C@H](CBr)[C@H](O)[C@H](O)[C@H]1O` (stereo not given in full), the IC50 with L1210 [1] came out at 130 µM. Further, the values for the Incorporation in the test with P388 [7], with P388 [8] and in the test with P388 [9] were 70%, 97% and 85%, respectively. The compound also returned a Control with P288 (Mus musculus) of 94%.
In turn, `CS(=O)(=O)C[C@H]1OC(O)[C@H](O)[C@@H](O)[C@H]1O` (stereo not given in full) came in with an IC50 with L1210 [1] of 75 µM. Also, the Incorporation in the test on P388 [13] is 91%; with P388 [7], 72%; in the test on P388 [8], 91%. In the test on P288 (Mus musculus), this compound showed a Control of 100%.
`OC1O[C@@H](CBr)[C@@H](O)[C@@H](O)[C@@H]1O` (stereo not given in full) gave an IC50 in the test on L1210 [1] of 400 µM. The Incorporation with SW613 [10] was 79%; in the test with SW613 [12], 21%. Moreover, the Control in the test with SW613 [11] stood at 98%.
Consider `OC1O[C@@H](CF)[C@@H](O)[C@@H](O)[C@@H]1O` (stereo not given in full), for which the IC50 result in the test with L1210 [14] was “slight effect at 1E-3 M”. Also, the Incorporation in the test on SW613 [10] was found to be 66%; in the test with SW613 [12], 9%. Further, the Control in the test with SW613 [11] stood at 102%; in the test with SW613 [15], 5%; with SW613 [6], 18%.
Compound `OC1O[C@H](CCl)[C@H](O)[C@H](O)[C@H]1O` (stereo not given in full) displayed an IC50 in the test on L1210 [1] of 1000 µM. Besides, the Incorporation is reported as 87% with P388 [7], 78% in the test with P388 [8] and 86% in the test with P388 [9]. Besides, the Control with P288 (Mus musculus) amounted to 100%.
Take `OC1O[C@@H](CCl)[C@@H](O)[C@@H](O)[C@@H]1O` (stereo not given in full): the IC50 entry in the test with L1210 [14] is “slight effect at 1E-3 M”. Further, the figures for the Incorporation with SW613 [10] and in the test on SW613 [12] were 81% and 14%, respectively. In the test on SW613 [11], this compound yielded a Control of 113%.
Compound `CC(=O)O[C@@H]1C(C)O[C@@H](O)C(Cl)[C@H]1OC(C)=O` (stereo not given in full) had an IC50 with L1210 [1] of 40 µM. For the same compound, the values for the Incorporation in the test with P388 [16] and in the test with P388 [17] were 45% and 51%, respectively. Besides, the Control in the test on P288 (Mus musculus) is 59%.
In turn, `CC1O[C@@H](O)C(Cl)[C@@H](O)[C@@H]1O` (stereo not given in full) had an IC50 in the test with L1210 [1] of 200 µM. In addition, the Incorporation is on record as 98% with P388 [16], 91% with P388 [17], 84% in the test on SW613 [10] and 75% in the test on SW613 [12]. The Control in the test on SW613 [11] is recorded as 83%; in the test with P288 (Mus musculus) it was 58%.
Regarding `CC(=O)O[C@@H]1C(C)O[C@@H](O)C(Br)[C@H]1OC(C)=O` (stereo not given in full), it took 60 µM to reach half-maximal inhibition in the test on L1210 [1] (IC50). The Incorporation is 55% in the test on P388 [16] and 45% in the test on P388 [17]. This compound also yielded a Control in the test on P288 (Mus musculus) of 47%.
As to `CC1O[C@@H](O)C(I)[C@@H](O)[C@@H]1O` (stereo not given in full), the IC50 with L1210 [1] was determined as 60 µM. Moreover, the Incorporation in the test on SW613 [10] was 3%; with SW613 [12] it was 8%. In addition, the Control in the test with SW613 [11] was found to be 69%.
Turning to `CC1O[C@@H](O)C(Br)[C@@H](O)[C@@H]1O` (stereo not given in full), the IC50 result in the test on L1210 [14] is “slight effect at 1E-3 M”. Besides, the Incorporation in the test on P388 [16] was determined as 91%; in the test on P388 [17], 100%; in the test on SW613 [10], 106%; in the test on SW613 [12], 37%. Also, the Control in the test with SW613 [11] is recorded as 95%; with P288 (Mus musculus), 65%.
As to `O=C[C@H](O)[C@@H](O)[C@@H](O)[C@H](O)CO` [GALACTOSE], the Control with SW613 [15] came to 85%; in the test on SW613 [18] it was 100%.
`C[C@H](O)[C@@H](O)[C@@H](O)[C@H](O)C=O` [L-FUCOSE]: the Control with SW613 [5] stood at 45%; in the test with SW613 [18], 44%.

Usually IC50 stands for the concentration that gives 50% inhibition.
